This is an account of results in ChEMBL document CHEMBL1151903, “Unique behavior of 2,6-bis(bromomethyl)naphthalene as a highly active organic DNA crosslinking molecule” (Bioorg Med Chem, 2009).

As usually defined, the half-life is the time needed for the level to fall by half in the phase considered. What is called IC50 is the concentration at which inhibition is half-maximal.

The structures appear in SMILES notation. Activity calls are given as the source filed them.

Data set [1] in a line: Stability in aqueous solution assessed as half life. Format: physicochemical. The procedure, abridged:
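Compound at final 10 µM in 0.01 M sodium phosphate buffer pH 7.4/MeCN (4:1). Decomposition followed by reversed-phase RP-18 HPLC with UV detection, eluting with MeCN–H2O or MeOH–H2O; half-life taken from the decomposition rate.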

The subject of data set [2] is Nucleic Acid. The experiment in a line: Induction of […] DNA interstrand crosslinking activity at > 100 uM after 6 hrs by agarose gel electrophoresis. Format: nucleic-acid assay. The method in brief: (§1)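 Linearized pBluescript plasmid DNA (460 ng) exposed to compound in DMSO at 37 °C for 6 h. DNA recovered by EtOH precipitation and lyophilized, then taken up in 1 mM EDTA in 30% aqueous DMSO. Heat-denatured at 95 °C for 5 min and ice-quenched. Run on 1% agarose gel and stained with ethidium bromide.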

The next data set deals with CCRF-HSB-2. Description: Antiproliferative activity against human CCRF-HSB2 cells after 24 hrs by trypan blue exclusion assay. Format: functional, cell-based. The following applies: CCRF-HSB-2, 24 h. The procedure, abridged: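 CCRF-HSB-2 cells in RPMI1640 with 10% fetal calf serum, 37 °C, 5% CO2, seeded at 3 × 10^5 cell/mL in 3 mL per well. Pre-incubated 24 h, then given compound as DMSO solution (3 µL per well) for 24 h. Trypan blue-excluding cells counted.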

Data set [3] has as its system Salmonella enterica subsp. enterica. The experiment in a line: Mutagenic activity in Salmonella typhimurium TA92 assessed as crosslinking-associated increase in number of revertants after 2 days by Ames test. Format: toxicity, organism-based. The following applies: salmonella enterica subsp. enterica serovar typhimurium, 48 h. The method in brief:
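TA92 grown 15.5 h at 37 °C in nutrient broth/NaCl. Culture (0.1 mL) mixed with DMSO-diluted compound (50 µL) in 0.1 M sodium phosphate pH 7.4 and preincubated 20 min at 37 °C. Mixed into 0.6% soft agar and overlaid on minimal agar. Revertant colonies counted manually after 2 days at 37 °C; mean of six plates.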
In general terms: In the Ames test, an excess of revertant colonies over the control signals mutagenicity.

For data set [4] the test system is unchanged. The experiment in a line: Mutagenic activity in Salmonella typhimurium TA100 assessed as crosslinking-associated increase in number of revertants after 2 days by Ames test. The data set is classed as toxicity, organism-based. The following applies: salmonella enterica subsp. enterica serovar typhimurium, 48 h.
Data set [5] concerns Nucleic Acid. The experiment in a line: Induction of […] DNA interstrand crosslinking activity at 10 uM after 6 hrs by agarose gel electrophoresis. The data set is classed as nucleic-acid assay. The method in brief: as §1
For data set [6], the system named is Nucleic Acid. The experiment in a line: Induction of […] DNA interstrand crosslinking activity at 1 uM after 6 hrs by agarose gel electrophoresis. The data set is classed as nucleic-acid assay. The procedure, abridged: as §1

In the case of `ClCc1ccc(CCl)c2ccccc12`, the half-life in data set [1] was 5.5 h.

In the case of `BrCc1ccc(CBr)c2ncccc12`, the half-life in data set [1] came out at 10.5 h.

As to `BrCc1ccc2nc(CBr)ccc2c1`, the half-life in data set [1] was 12.8 h.

For the molecule `BrCc1ccc2cc(CBr)ccc2c1`, the result with Nucleic Acid [2] was inactive. For the same molecule, in data set [1], the half-life was less than 0.167 h. The molecule further gave an IC50 in the data set on CCRF-HSB-2 of 4 µM. The outcome in data set [3] and in data set [4] was Active.

Take `ClCc1ccc2cc(CCl)ccc2c1`: the half-life in data set [1] turned out to be 0.95 h.

Take `BrCc1ccc(CBr)c2ccccc12`: in data set [1], the half-life was 0.567 h. Moreover, the outcome in data set [3] and in data set [4] was Active. Also, the outcome in the data set on Nucleic Acid [5] and in the data set on Nucleic Acid [6] was Active.
